Assays:
[1] = target: Serine/threonine-protein kinase PAK 4 (Homo sapiens) (UniProt O96013); test: Inhibition of recombinant PAK4 (unknown origin) assessed as residual activity using [gamma-33P]ATP as substrate at 1 uM
Procedure, shortened: (§1)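 Selectivity panel run under previously published conditions. Screened at 1 μM in duplicate. Reactions started with [γ-33P]ATP (800 cpm/pmol) at 5, 20 or 50 μM, chosen to be at or below each enzyme's ATP Km. Stopped with phosphoric acid, spotted onto P81 filters. Result expressed as residual kinase activity.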

[2] = target: Mitogen-activated protein kinase 14 (Homo sapiens) (UniProt Q16539); test: Inhibition of recombinant p38 MAPKalpha (unknown origin) assessed as residual activity using [gamma-33P]ATP as substrate at 1 uM
Chain of Mitogen-activated protein kinase 14 (Homo sapiens) (Q16539 whole entry): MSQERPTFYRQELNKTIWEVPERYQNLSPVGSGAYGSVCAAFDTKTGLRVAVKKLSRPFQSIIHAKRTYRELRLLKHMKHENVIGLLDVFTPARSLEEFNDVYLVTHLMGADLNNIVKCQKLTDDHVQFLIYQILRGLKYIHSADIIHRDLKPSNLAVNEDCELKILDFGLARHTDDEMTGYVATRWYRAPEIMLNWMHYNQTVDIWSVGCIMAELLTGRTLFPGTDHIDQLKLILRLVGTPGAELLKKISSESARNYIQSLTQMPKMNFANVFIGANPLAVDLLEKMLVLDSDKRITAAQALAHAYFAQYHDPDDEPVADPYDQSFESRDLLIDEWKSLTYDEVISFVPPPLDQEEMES
Procedure, shortened: (§2)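 Kinase panel screen with each compound at 1 µM, in duplicate. Reactions were started with [γ-33P]ATP (800 cpm/pmol) at 5, 20 or 50 µM, chosen per enzyme to be at or below its ATP Km. Reactions were stopped with phosphoric acid and spotted onto P81 filters. Results are given as residual kinase activity.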

[3] = target: Serine/threonine-protein kinase OSR1 (Homo sapiens) (UniProt O95747); test: Inhibition of recombinant OSR1 (unknown origin) assessed as residual activity using [gamma-33P]ATP as substrate at 1 uM; procedure, shortened: as §1
[4] = target: Serine/threonine-protein kinase Nek2 (Homo sapiens) (UniProt P51955); test: Inhibition of recombinant NEK2a (unknown origin) assessed as residual activity using [gamma-33P]ATP as substrate at 1 uM; procedure, shortened: as §1
[5] = target: Mitogen-activated protein kinase kinase kinase 11 (Homo sapiens) (UniProt Q16584); test: Inhibition of recombinant MLK3 (unknown origin) assessed as residual activity using [gamma-33P]ATP as substrate at 1 uM; procedure, shortened: as §1
[6] = target: MAP/microtubule affinity-regulating kinase 3 (Homo sapiens) (UniProt P27448); test: Inhibition of recombinant MARK3 (unknown origin) assessed as residual activity using [gamma-33P]ATP as substrate at 1 uM; procedure, shortened: as §1
[7] = target: Serine/threonine-protein kinase MARK1 (Homo sapiens) (UniProt Q9P0L2); test: Inhibition of recombinant MARK1 (unknown origin) assessed as residual activity using [gamma-33P]ATP as substrate at 1 uM; procedure, shortened: as §1
[8] = target: MAP kinase-activated protein kinase 2 (Homo sapiens) (UniProt P49137); test: Inhibition of recombinant MAPKAPK2 (unknown origin) assessed as residual activity using [gamma-33P]ATP as substrate at 1 uM; procedure, shortened: as §1
[9] = target: Tyrosine-protein kinase Lck (Homo sapiens) (UniProt P06239); test: Inhibition of recombinant LCK (unknown origin) assessed as residual activity using [gamma-33P]ATP as substrate at 1 uM; procedure, shortened: as §1
[10] = target: Serine/threonine-protein kinase Chk2 (Homo sapiens) (UniProt O96017); test: Inhibition of recombinant CHK2 (unknown origin) assessed as residual activity using [gamma-33P]ATP as substrate at 1 uM
Procedure, shortened: (§3)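 Recombinant kinase panel screened at 1 µM in duplicate. Reactions started with [γ-33P]ATP (800 cpm/pmol) at 5, 20 or 50 µM, chosen to sit at or below each enzyme's ATP Km. Stopped with phosphoric acid and spotted onto P81 filters. Result given as residual kinase activity.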

[11] = target: Mitogen-activated protein kinase 15 (Homo sapiens) (UniProt Q8TD08); test: Inhibition of recombinant ERK8 (unknown origin) assessed as residual activity using [gamma-33P]ATP as substrate at 1 uM; procedure, shortened: as §3
Chain of Mitogen-activated protein kinase 15 (Homo sapiens) (Q8TD08 whole entry): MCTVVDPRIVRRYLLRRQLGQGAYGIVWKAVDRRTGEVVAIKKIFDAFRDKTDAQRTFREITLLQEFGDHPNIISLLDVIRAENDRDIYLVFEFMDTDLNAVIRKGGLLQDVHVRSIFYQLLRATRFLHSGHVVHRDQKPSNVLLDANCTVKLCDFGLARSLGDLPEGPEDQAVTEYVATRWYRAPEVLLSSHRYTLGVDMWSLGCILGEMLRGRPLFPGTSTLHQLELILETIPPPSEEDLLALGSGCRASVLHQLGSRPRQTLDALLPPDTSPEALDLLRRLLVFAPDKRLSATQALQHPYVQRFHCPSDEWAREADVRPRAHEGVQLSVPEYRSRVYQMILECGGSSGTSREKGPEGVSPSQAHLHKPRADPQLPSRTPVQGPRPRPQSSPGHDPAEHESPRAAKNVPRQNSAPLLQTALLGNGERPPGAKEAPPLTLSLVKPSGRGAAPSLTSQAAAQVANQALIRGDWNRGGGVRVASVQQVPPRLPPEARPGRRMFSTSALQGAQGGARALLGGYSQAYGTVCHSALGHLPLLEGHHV

[12] = target: Mitogen-activated protein kinase 1 (Homo sapiens) (UniProt P28482); test: Inhibition of recombinant ERK2 (unknown origin) assessed as residual activity using [gamma-33P]ATP as substrate at 1 uM; procedure, shortened: as §3
[13] = target: Aurora kinase A/B (Homo sapiens) (UniProt Q96GD4+O14965); test: Activity at Aurora kinase A/B in human MCF7 cells assessed as histone H3 phosphorylation at Ser10 at 100 uM after 24 hrs by flow cytometry relative to untreated control; type: cell-based
Procedure, shortened: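 Flow cytometry on MCF7 cells exposed 24 h to 100 µM. About one million cells fixed in 90% methanol, rehydrated, and labelled with primary antibody to pH3 Ser10, then an Alexa Fluor 488 secondary. Alexa read at 488/525 nm (ex/em). The value is the fraction of pH3-positive cells in treated cultures divided by that in untreated control.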

[14] = target: High affinity nerve growth factor receptor (Homo sapiens) (UniProt P04629); test: Inhibition of recombinant TRKA (unknown origin) assessed as residual activity using [gamma-33P]ATP as substrate at 1 uM; procedure, shortened: as §2
Chain of High affinity nerve growth factor receptor (Homo sapiens) (P04629 33-796 limits assumed): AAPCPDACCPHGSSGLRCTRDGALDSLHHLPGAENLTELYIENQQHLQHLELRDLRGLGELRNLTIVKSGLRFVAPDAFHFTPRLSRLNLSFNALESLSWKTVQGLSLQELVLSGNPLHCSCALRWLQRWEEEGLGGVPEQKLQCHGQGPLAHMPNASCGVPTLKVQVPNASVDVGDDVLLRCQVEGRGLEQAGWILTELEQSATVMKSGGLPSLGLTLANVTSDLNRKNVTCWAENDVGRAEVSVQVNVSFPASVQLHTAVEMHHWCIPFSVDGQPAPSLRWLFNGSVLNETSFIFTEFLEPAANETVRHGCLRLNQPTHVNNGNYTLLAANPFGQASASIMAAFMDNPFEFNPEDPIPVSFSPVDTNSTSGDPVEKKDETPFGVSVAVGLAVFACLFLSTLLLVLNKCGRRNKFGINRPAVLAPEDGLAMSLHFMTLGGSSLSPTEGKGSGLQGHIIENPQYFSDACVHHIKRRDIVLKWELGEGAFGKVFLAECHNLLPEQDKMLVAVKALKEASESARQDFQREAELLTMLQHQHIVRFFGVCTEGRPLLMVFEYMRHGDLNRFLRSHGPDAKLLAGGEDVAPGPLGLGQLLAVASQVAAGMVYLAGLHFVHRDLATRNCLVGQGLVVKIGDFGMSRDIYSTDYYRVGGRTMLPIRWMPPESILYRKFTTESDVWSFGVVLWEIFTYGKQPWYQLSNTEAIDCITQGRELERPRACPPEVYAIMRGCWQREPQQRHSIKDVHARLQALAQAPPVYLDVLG

[15] = target: Serine/threonine-protein kinase TAO1 (Homo sapiens) (UniProt Q7L7X3); test: Inhibition of recombinant TAO1 (unknown origin) assessed as residual activity using [gamma-33P]ATP as substrate at 1 uM; procedure, shortened: as §2
[16] = target: Serine/threonine-protein kinase 33 (Homo sapiens) (UniProt Q9BYT3); test: Inhibition of recombinant STK33 (unknown origin) assessed as residual activity using [gamma-33P]ATP as substrate at 1 uM; procedure, shortened: as §2
Chain of Serine/threonine-protein kinase 33 (Homo sapiens) (Q9BYT3 whole entry, looked up): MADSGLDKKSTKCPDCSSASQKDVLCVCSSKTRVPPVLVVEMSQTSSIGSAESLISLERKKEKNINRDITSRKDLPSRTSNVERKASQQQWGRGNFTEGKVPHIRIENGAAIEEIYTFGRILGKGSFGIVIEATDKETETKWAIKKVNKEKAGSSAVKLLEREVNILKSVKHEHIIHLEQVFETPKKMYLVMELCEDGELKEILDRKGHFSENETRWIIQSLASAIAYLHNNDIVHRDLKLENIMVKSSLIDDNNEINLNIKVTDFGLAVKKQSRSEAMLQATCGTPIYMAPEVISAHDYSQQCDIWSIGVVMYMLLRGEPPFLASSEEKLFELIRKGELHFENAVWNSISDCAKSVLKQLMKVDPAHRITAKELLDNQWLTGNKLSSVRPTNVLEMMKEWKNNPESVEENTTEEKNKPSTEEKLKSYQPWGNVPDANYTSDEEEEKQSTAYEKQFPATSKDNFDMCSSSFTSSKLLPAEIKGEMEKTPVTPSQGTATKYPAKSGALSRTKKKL

[17] = target: Ribosomal protein S6 kinase alpha-3 (Homo sapiens) (UniProt P51812); test: Inhibition of recombinant RSK2 (unknown origin) assessed as residual activity using [gamma-33P]ATP as substrate at 1 uM; procedure, shortened: as §2
[18] = target: Protein kinase C gamma type (Homo sapiens) (UniProt P05129); test: Inhibition of recombinant PKCgamma (unknown origin) assessed as residual activity using [gamma-33P]ATP as substrate at 1 uM; procedure, shortened: as §1
[19] = target: Protein kinase C zeta type (Homo sapiens) (UniProt Q05513); test: Inhibition of recombinant PKCzeta (unknown origin) assessed as residual activity using [gamma-33P]ATP as substrate at 1 uM; procedure, shortened: as §1
Chain of Protein kinase C zeta type (Homo sapiens) (Q05513 whole entry): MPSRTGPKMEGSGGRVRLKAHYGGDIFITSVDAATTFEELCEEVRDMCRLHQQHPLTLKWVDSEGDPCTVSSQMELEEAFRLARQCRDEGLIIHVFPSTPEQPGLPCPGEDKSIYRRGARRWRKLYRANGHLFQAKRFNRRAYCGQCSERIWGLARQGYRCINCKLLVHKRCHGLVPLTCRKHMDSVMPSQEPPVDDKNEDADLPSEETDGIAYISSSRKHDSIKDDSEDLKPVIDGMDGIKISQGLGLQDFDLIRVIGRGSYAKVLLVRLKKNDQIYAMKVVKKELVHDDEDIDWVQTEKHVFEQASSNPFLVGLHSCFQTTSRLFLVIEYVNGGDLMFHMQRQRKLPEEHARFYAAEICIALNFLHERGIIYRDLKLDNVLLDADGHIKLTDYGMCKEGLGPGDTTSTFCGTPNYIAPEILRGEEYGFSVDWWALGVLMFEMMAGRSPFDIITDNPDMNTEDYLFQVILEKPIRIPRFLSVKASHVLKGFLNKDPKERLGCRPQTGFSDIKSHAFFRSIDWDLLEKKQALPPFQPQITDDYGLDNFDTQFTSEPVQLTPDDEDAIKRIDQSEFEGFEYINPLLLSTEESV

[20] = target: Ephrin type-A receptor 2 (Homo sapiens) (UniProt P29317); test: Inhibition of recombinant EPH-A2 (unknown origin) assessed as residual activity using [gamma-33P]ATP as substrate at 1 uM; procedure, shortened: as §3
Chain of Ephrin type-A receptor 2 (Homo sapiens) (P29317 whole entry): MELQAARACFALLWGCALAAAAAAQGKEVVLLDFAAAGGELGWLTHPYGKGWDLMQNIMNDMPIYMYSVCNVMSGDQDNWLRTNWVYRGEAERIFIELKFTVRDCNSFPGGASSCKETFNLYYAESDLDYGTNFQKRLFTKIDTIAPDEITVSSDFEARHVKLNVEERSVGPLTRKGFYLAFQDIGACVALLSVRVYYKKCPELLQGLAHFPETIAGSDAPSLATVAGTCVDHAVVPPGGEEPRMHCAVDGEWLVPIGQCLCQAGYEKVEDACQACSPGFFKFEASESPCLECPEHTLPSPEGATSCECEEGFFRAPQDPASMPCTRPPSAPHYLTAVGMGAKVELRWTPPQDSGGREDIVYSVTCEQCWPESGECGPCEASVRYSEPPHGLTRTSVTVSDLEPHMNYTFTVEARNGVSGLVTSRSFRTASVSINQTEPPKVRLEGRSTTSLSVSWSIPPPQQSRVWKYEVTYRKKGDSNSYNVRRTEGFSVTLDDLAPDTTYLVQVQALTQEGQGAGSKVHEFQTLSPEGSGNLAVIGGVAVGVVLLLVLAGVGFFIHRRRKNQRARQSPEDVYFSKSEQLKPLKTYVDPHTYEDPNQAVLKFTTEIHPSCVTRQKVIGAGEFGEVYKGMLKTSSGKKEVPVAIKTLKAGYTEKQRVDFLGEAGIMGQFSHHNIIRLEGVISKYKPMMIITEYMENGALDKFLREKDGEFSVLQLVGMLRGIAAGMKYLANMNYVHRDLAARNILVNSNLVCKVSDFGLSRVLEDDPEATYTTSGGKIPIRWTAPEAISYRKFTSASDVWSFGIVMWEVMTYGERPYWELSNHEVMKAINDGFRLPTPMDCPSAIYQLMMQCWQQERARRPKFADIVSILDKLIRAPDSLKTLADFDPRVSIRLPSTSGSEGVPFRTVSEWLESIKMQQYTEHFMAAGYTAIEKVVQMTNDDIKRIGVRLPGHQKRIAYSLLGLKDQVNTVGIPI

[21] = target: Casein kinase II (Homo sapiens) (UniProt P67870+P68400+P19784); test: Inhibition of recombinant CK2 (unknown origin) assessed as residual activity using [gamma-33P]ATP as substrate at 1 uM; type: protein-complex assay; procedure, shortened: as §3
Homo sapiens = organism: Homo sapiens; test: Inhibition of recombinant CK1 (unknown origin) assessed as residual activity using [gamma-33P]ATP as substrate at 1 uM; procedure, shortened: as §3
[22] = target: Tyrosine-protein kinase ABL1 (Homo sapiens) (UniProt P00519); test: Inhibition of recombinant ABL (unknown origin) assessed as residual activity using [gamma-33P]ATP as substrate at 1 uM; procedure, shortened: as §3
MCF7 = test: Cytotoxicity against human MCF7 cells assessed as inhibition of cell viability after 72 hrs by calcien AM dye based fluorescence analysis; type: functional; settings: MCF7, 72 h
Procedure, shortened: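 MCF7 cells grown in DMEM with 10% FBS, 2 mM glutamine, penicillin and streptomycin at 37 °C and 5% CO2. About 10,000 cells per well, left 4 h, then a concentration range added in triplicate, DMSO ≤0.5% final. After 72 h, 1 µg/ml calcein AM (final) for 1 h; fluorescence read at 485/538 nm. Viability given as % of control; IC50 read graphically from dose-response curves; mean of ≥3 independent experiments.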

Chain of Serine/threonine-protein kinase PAK 4 (Homo sapiens) (O96013 whole entry, looked up): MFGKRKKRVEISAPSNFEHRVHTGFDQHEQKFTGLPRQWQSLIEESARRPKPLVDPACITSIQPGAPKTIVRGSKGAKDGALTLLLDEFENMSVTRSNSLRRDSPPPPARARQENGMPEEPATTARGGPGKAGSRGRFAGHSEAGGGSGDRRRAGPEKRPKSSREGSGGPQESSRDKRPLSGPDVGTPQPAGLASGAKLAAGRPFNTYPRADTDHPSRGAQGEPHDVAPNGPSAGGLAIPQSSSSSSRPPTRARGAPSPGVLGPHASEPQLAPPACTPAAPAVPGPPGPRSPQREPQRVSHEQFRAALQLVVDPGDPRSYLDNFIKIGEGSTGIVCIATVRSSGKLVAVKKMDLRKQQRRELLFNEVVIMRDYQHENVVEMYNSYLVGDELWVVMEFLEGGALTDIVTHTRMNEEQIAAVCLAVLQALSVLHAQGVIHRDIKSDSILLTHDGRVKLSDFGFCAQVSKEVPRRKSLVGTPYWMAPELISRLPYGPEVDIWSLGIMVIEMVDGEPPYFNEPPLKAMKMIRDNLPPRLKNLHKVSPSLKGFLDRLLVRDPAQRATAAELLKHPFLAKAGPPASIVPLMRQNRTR

CC[C@H](CO)Nc1nc(NC(=N)N)c2ncn(C(C)C)c2n1
Activity [1]: 15%
Activity [2]: 87%
Activity [3]: 16%
Activity [4]: 73%
Activity [5]: 37%
Activity [6]: 24%
Activity [7]: 31%
Activity [8]: 41%
Activity [9]: 13%
Activity [10]: 59%
Activity [11]: 16%
Activity [12]: 32%
Ratio [13]: 0.08
Activity [14]: 24%
Activity [15]: 9%
Activity [16]: 11%
Activity [17]: 35%
Activity [18]: 73%
Activity [19]: 68%
Activity [20]: 22%
Activity [21]: 43%
Activity (Homo sapiens): 15%
Activity [22]: 5%
IC50 (MCF7): 4.5 µM

CC[C@@H](CO)Nc1nc(NC(=N)N)c2ncn(C(C)C)c2n1
Activity [1]: 12%
Activity [2]: 82%
Activity [3]: 16%
Activity [4]: 57%
Activity [5]: 37%
Activity [6]: 17%
Activity [7]: 39%
Activity [8]: 48%
Activity [9]: 12%
Activity [10]: 42%
Activity [11]: 18%
Activity [12]: 15%
Ratio [13]: 0.09
Activity [14]: 28%
Activity [15]: 9%
Activity [16]: 9%
Activity [17]: 71%
Activity [18]: 61%
Activity [19]: 61%
Activity [20]: 17%
Activity [21]: 33%
Activity (Homo sapiens): 21%
Activity [22]: 6%
IC50 (MCF7): 1.6 µM

Reference: ChEMBL document CHEMBL2331324, “Synthesis and biological evaluation of guanidino analogues of roscovitine” (Eur J Med Chem, 2013)
